We go through 18 molecules from ChEMBL document CHEMBL3259704, “Second generation steroidal 4-aminoquinolines are potent, dual-target inhibitors of the botulinum neurotoxin serotype A metalloprotease and P. falciparum malaria” (J Med Chem, 2014).

Data set [1] concerns Plasmodium falciparum. Briefly: Antimalarial activity against CQ, MFQ-resistant Plasmodium falciparum TM91C235 clone Southeast asian isolate assessed as inhibition of parasite proliferation by MSF assay. The class given is functional, organism-based. In a few lines:
(§1)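 SYBR Green I fluorescence (MSF) microtiter drug-sensitivity assay: malarial DNA content is the measure of in vitro parasite proliferation. Resistance index is the IC90 ratio of the resistant strain to D6.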

Data set [2] deals with Botulinum neurotoxin type A (Clostridium botulinum) (UniProt P0DPI0). Briefly: Inhibition of Clostridium botulinum recombinant BoNT/A light chain using N-terminal acetylated, C-terminal aminated SNAP-25 (187-203) as substrate at 20 uM by reverse-phase HPLC analysis. In a few lines:
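Recombinant BoNT/A LC with SNAP-25 187–203 peptide substrate in 40 mM HEPES–0.05% Tween, pH 7.3, with 0.5 mg/mL BSA and 50 μM excess Zn, at 37 °C. Quenched with TFA; reverse-phase HPLC product/substrate peak areas give percent inhibition, run in duplicate.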

In the next data set the test system is HepG2. The data set is described as follows: Cytotoxicity against human HepG2 cells assessed as cell viability after 48 hrs by MTT assay. The following applies: HepG2, 48 h. The class given is cell-based. In general terms: Formazan colour is commonly taken as a measure of viable cells.
Data set [3] is described as follows: Selectivity index, ratio of IC50 for human HepG2 cells to IC50 for CQ-resistant, MFQ-susceptible Plasmodium falciparum W2 clone Indochina 1 isolate. The class given is toxicity, cell-based. The following applies: read-out: Ratio IC50.
Data set [4] in a line: Selectivity index, ratio of IC50 for human HepG2 cells to IC50 for CQ, MFQ-resistant Plasmodium falciparum TM91C235 clone Southeast asian isolate. The class given is toxicity, cell-based. The conditions noted are these: read-out: Ratio IC50.
A short description of data set [5]: Selectivity index, ratio of IC50 for human HepG2 cells to IC50 for CQ, MFQ-susceptible Plasmodium falciparum D6 clone Sierra 1/UNC isolate. The class given is toxicity, cell-based. The conditions noted are these: read-out: Ratio IC50.
Data set [6] deals with Plasmodium falciparum. The data set is described as follows: Antimalarial activity against CQ-resistant, MFQ-susceptible Plasmodium falciparum W2 clone Indochina 1 isolate assessed as inhibition of parasite proliferation by MSF assay. The class given is functional, organism-based. A digest of the protocol:
as §1

For data set [7], the system named is Plasmodium falciparum. The data set is described as follows: Antimalarial activity against CQ, MFQ-susceptible Plasmodium falciparum D6 clone Sierra 1/UNC isolate assessed as inhibition of parasite proliferation by MSF assay. The class given is functional, organism-based. A digest of the protocol: as §1
In data set [8] the target is Botulinum neurotoxin type A (Clostridium botulinum, UniProt P0DPI0). Briefly: Inhibition of Clostridium botulinum recombinant BoNT/A light chain using N-terminal acetylated, C-terminal aminated SNAP-25 (187-203) as substrate by reverse-phase HPLC analysis. In a few lines: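 Same HPLC LC cleavage assay (pH 7.3 HEPES/Tween, BSA, excess Zn, 37 °C). […] Ki comes from velocity versus substrate at several inhibitor levels, globally fit to a competitive model.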
Chain of Botulinum neurotoxin type A (P0DPI0 2-448 limits assumed): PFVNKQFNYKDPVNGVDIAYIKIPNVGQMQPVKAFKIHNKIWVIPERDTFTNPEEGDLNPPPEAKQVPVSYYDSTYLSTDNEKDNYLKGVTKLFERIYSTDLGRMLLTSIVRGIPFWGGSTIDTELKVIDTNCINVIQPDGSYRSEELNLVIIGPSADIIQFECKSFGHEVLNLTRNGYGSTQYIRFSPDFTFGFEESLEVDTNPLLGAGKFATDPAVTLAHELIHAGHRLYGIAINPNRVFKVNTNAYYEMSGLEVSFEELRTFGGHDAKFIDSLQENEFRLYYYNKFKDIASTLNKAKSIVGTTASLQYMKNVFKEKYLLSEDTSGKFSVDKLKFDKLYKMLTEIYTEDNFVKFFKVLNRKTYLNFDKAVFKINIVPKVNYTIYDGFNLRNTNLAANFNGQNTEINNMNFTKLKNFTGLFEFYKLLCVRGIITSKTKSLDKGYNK

Molecules are shown by their SMILES.

Chain of Botulinum neurotoxin type A (Clostridium botulinum) (P0DPI0 2-448 limits assumed): as above

Consider `CC(=O)O[C@H]1C[C@H]2[C@@H]([C@H](OC(C)=O)C[C@@H]3C[C@H](NC(=O)OC(C)(C)C)CC[C@@]32C)[C@@H]2CC[C@H]([C@H](C)CCCN(CCCNc3ccnc4cc(Cl)ccc34)CCC[C@@H](C)[C@H]3CC[C@H]4[C@@H]5[C@H](OC(C)=O)C[C@@H]6C[C@H](NC(=O)OC(C)(C)C)CC[C@]6(C)[C@H]5C[C@H](OC(C)=O)[C@]34C)[C@@]12C`, for which the concentration for half-maximal inhibition (IC50) – broadly, the concentration at which inhibition is half-maximal – with Plasmodium falciparum [1] amounted to 369 nM; with HepG2, 35400 nM. Also, the inhibition (commonly the share of the control response that was lost under treatment) in data set [2] stood at 6.42%. Besides, the selectivity ratio in [3], in data set [4] and in data set [5] was 96 in each case.

Turning to `CC(=O)O[C@H]1C[C@H]2[C@@H]([C@H](OC(C)=O)C[C@@H]3C[C@H](O)CC[C@@]32C)[C@@H]2CC[C@H]([C@H](C)CCCNCCCCCCNc3ccnc4cc(Cl)ccc34)[C@@]12C`, the IC50 with Plasmodium falciparum [1] was found to be 40.6 nM; with Plasmodium falciparum [6], 33.9 nM; with HepG2 it was 2040 nM; with Plasmodium falciparum [7], 36.6 nM. In addition, the inhibition in data set [2] was 62.9%. The selectivity ratio in [3] amounted to 60; in data set [4], 50; in [5] it was 56.

For the molecule `N=C(N)c1ccc(Oc2ccc(-c3cc4ccc(C(=N)N)cc4[nH]3)cc2)cc1`, the concentration for half-maximal inhibition (IC50) in data set [8] is 2620 nM.

As to `CC(=O)O[C@H]1C[C@H]2[C@@H]([C@H](OC(C)=O)C[C@@H]3C[C@@H](NCCCCCCNc4ccnc5cc(Cl)ccc45)CC[C@@]32C)[C@@H]2CC[C@H]([C@H](C)CCCNCCCCCCNc3ccnc4cc(Cl)ccc34)[C@@]12C`, the inhibition in data set [2] came to 89.6%. Moreover, in data set [8], the Ki (as a rule, the equilibrium dissociation constant of an inhibitor or competing ligand from its target) stood at 389 nM.

`CCN(CC)CCCC(C)Nc1ccnc2cc(Cl)ccc12` (centres undefined) [CHLOROQUINE]: the IC90 (usually the point of the concentration-response curve where the effect stands at 90%) came to 373 nM with Plasmodium falciparum [1], 698 nM with Plasmodium falciparum [6] and 16.1 nM with Plasmodium falciparum [7]. Besides, the inhibition in data set [2] is 6.51%.

As for `CC(=O)O[C@H]1C[C@H]2[C@@H]([C@H](OC(C)=O)C[C@@H]3C[C@H](NC(=O)OC(C)(C)C)CC[C@@]32C)[C@@H]2CC[C@H]([C@H](C)CCCN(C)CCCNc3ccnc4cc(Cl)ccc34)[C@@]12C`, the inhibition in data set [2] was 59.6%. Besides, the IC50 in [8] stood at 6620 nM.

Take `Clc1ccc2c(NCCNC34CC5CC(CC(C5)C3)C4)ccnc2c1`: in [8], the IC50 is 11800 nM.

Turning to `CC(=O)O[C@H]1C[C@H]2[C@@H]([C@H](OC(C)=O)C[C@@H]3CC(=O)CC[C@@]32C)[C@@H]2CC[C@H]([C@H](C)CCCNCCCCCCNc3ccnc4cc(Cl)ccc34)[C@@]12C`, the IC50 with Plasmodium falciparum [1] was 51.6 nM; in the data set on Plasmodium falciparum [6], 42.1 nM; in the data set with HepG2, 1280 nM; in the data set on Plasmodium falciparum [7], 47.5 nM. The inhibition in [2] was determined as 77.2%. The selectivity ratio is 30 in data set [3], 25 in data set [4] and 27 in data set [5].

As for `CC(=O)O[C@H]1C[C@H]2[C@@H]([C@H](OC(C)=O)C[C@@H]3C[C@H](NCCCCCCNc4ccnc5cc(Cl)ccc45)CC[C@@]32C)[C@@H]2CC[C@H]([C@H](C)CCCNCCCCNc3ccnc4cc(Cl)ccc34)[C@@]12C`, the inhibition in data set [2] stood at 93.7%. Moreover, the Ki in [8] is 300 nM.

For the molecule `CC(=O)O[C@H]1C[C@H]2[C@@H]([C@H](OC(C)=O)C[C@@H]3C[C@H](O)CC[C@@]32C)[C@@H]2CC[C@H]([C@H](C)CCCNCCCCNc3ccnc4cc(Cl)ccc34)[C@@]12C`, the IC50 in the data set on Plasmodium falciparum [1] came to 56.3 nM; in the data set with Plasmodium falciparum [6], 33.8 nM; in the data set on HepG2, 1580 nM; in the data set with Plasmodium falciparum [7] it was 52.1 nM. Besides, the inhibition in data set [2] is 80.8%. Also, the selectivity ratio in data set [3] amounted to 47; in data set [4], 28; in data set [5], 30.

`CC(=O)O[C@@H]1CC[C@@]2(C)[C@@H](C1)C[C@@H](OC(C)=O)[C@@H]1[C@@H]2C[C@H](OC(C)=O)[C@]2(C)[C@@H]([C@H](C)CCCNCCNc3ccnc4cc(Cl)ccc34)CC[C@@H]12`: the values for the IC90 in the data set on Plasmodium falciparum [1], with Plasmodium falciparum [6] and in the data set with Plasmodium falciparum [7] were 77.9 nM, 32.5 nM and 34.2 nM, respectively. Besides, the inhibition in [2] was determined as 74%. In addition, the IC50 in [8] was 3800 nM. Moreover, the Ki in data set [8] was determined as 6990 nM.

Regarding `CC(=O)O[C@@H]1CC[C@@]2(C)[C@@H](C1)C[C@@H](OC(C)=O)[C@@H]1[C@@H]2C[C@H](OC(C)=O)[C@]2(C)[C@@H]([C@H](C)CCCNCCCCNc3ccnc4cc(Cl)ccc34)CC[C@@H]12`, the IC50 in the data set with Plasmodium falciparum [1] turned out to be 54.5 nM; with Plasmodium falciparum [6] it was 23.9 nM; in the data set on HepG2 it was 2560 nM; in the data set on Plasmodium falciparum [7], 46.5 nM. Further, the inhibition in [2] stood at 69%. Moreover, the figures for the selectivity ratio in [3], in data set [4] and in data set [5] were 107, 47 and 55, respectively.

Consider `CC(=O)O[C@H]1C[C@H]2[C@@H]([C@H](OC(C)=O)C[C@@H]3C[C@@H](NCCCCCCNc4ccnc5cc(Cl)ccc45)CC[C@@]32C)[C@@H]2CC[C@H]([C@H](C)CCCNCCCCNc3ccnc4cc(Cl)ccc34)[C@@]12C`, for which the inhibition in data set [2] is 95.4%. The Ki in data set [8] is 103 nM.

On to `CC(=O)O[C@H]1C[C@H]2[C@@H]([C@H](OC(C)=O)C[C@@H]3CC(=O)CC[C@@]32C)[C@@H]2CC[C@H]([C@H](C)CCCNCCCCNc3ccnc4cc(Cl)ccc34)[C@@]12C`, for which the half-inhibitory concentration (IC50) in the data set with Plasmodium falciparum [1] came out at 214 nM; in the data set with Plasmodium falciparum [6], 175 nM; with HepG2, 1230 nM. Besides, the inhibition in data set [2] amounted to 81.5%. In addition, the selectivity ratio in [3] stood at 7; in data set [4], 6; in data set [5] it was 6.

With `CC(=O)O[C@@H]1CC[C@@]2(C)[C@@H](C1)C[C@@H](OC(C)=O)[C@@H]1[C@@H]2C[C@H](OC(C)=O)[C@]2(C)[C@@H]([C@H](C)CCCNCCCCCCNc3ccnc4cc(Cl)ccc34)CC[C@@H]12`, the 50% inhibitory concentration (IC50) with Plasmodium falciparum [1] turned out to be 104 nM; in the data set on Plasmodium falciparum [6], 56.4 nM; in the data set on HepG2 it was 2640 nM; with Plasmodium falciparum [7], 91 nM. In addition, in [2], the inhibition stood at 83.3%. The figures for the selectivity ratio in [3], in data set [4] and in [5] were 47, 25 and 29, respectively.

Regarding `CC(=O)O[C@H]1C[C@H]2[C@@H]([C@H](OC(C)=O)C[C@@H]3C[C@H](NC(=O)OC(C)(C)C)CC[C@@]32C)[C@@H]2CC[C@H]([C@H](C)CCCNCCCNc3ccnc4cc(Cl)ccc34)[C@@]12C`, the inhibition in data set [2] came out at 74.9%. Besides, in data set [8], the IC50 amounted to 3240 nM.

For the molecule `CC(=O)O[C@H]1C[C@H]2[C@@H]([C@H](OC(C)=O)C[C@@H]3C[C@@H](NCCCCNc4ccnc5cc(Cl)ccc45)CC[C@@]32C)[C@@H]2CC[C@H]([C@H](C)CCCNCCCCNc3ccnc4cc(Cl)ccc34)[C@@]12C`, the inhibition in data set [2] stood at 96.7%. Moreover, the Ki in data set [8] stood at 300 nM.

Turning to `CC(=O)O[C@H]1C[C@H]2[C@@H]([C@H](OC(C)=O)C[C@@H]3C[C@H](NCCCCCCNc4ccnc5cc(Cl)ccc45)CC[C@@]32C)[C@@H]2CC[C@H]([C@H](C)CCCNCCCCCCNc3ccnc4cc(Cl)ccc34)[C@@]12C`, in [2], the inhibition is 95.5%. Further, in [8], the Ki was determined as 285 nM.
